Here are results for six compounds from ChEMBL document CHEMBL4041548, “Ester Prodrugs of IHVR-19029 with Enhanced Oral Exposure and Prevention of Gastrointestinal Glucosidase Interaction” (ACS Med Chem Lett, 2017).

Series [1] in a line: Inhibition of endoplasmic reticulum alpha-glucosidase in HEK293 cells infected with DENV assessed as reduction in viral infection. Conditions: Homo sapiens. Type of series: cell-based.
The subject of series [2] is Mus musculus. Put plainly: AUC(0 to infinity) in BALB/c mouse at 25 mg/kg, po administered as single dose by LC-MS/MS analysis. Type of series: ADME, organism-based. Also noted: dose 25 mg/kg, time infinity, route oral. As to conditions: in vivo.
In series [3] the test system is Liver. Put plainly: Metabolic stability in pooled mouse liver microsomes assessed as parent compound remaining at 200 uM measured after 60 mins by LC-MS/MS analysis. Conditions: microsomes, 1 h, 200 µM. Type of series: ADME, microsome. In a few lines: (§1)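 Prodrugs or parent incubated in pooled human or mouse liver microsomes for up to 60 min, with or without cofactor. Percent remaining and percent conversion to the parent were measured.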
A general note: Microsomes from liver hold many membrane-bound enzymes, among them those of drug oxidation.

Series [4] has as its system Liver. Put plainly: Half life in pooled human liver microsomes at 200 uM by LC-MS/MS analysis. In kind it is ADME, microsome. Conditions: microsomes, 200 µM. In outline:
as §1

Series [5] has as its system Liver. Put plainly: Metabolic stability in pooled human liver microsomes assessed as parent compound remaining at 200 uM measured after 60 mins by LC-MS/MS analysis. As to conditions: microsomes, 1 h, 200 µM. In kind it is ADME, microsome. In a few lines:
as §1

The nature of series [6]: Metabolic stability in human intestinal S9 fraction assessed as parent compound level at 200 uM measured after 1 hr in presence or absence of NADPH by LC-MS/MS analysis. In kind it is ADME, Intestine. Conditions: read-out: Stability. In outline: (§2)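 Compounds incubated with intestinal S9 fraction for 1 h. Percent prodrug remaining and percent conversion to the parent were measured.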

The nature of series [7]: Tmax in BALB/c mouse at 100 mg/kg, po administered as single dose by LC-MS/MS analysis. Type of series: ADME, organism-based. Conditions: in vivo. In outline:
(§3)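 Male BALB/c mice dosed with the prodrugs or the parent orally (25 or 100 mg/kg) or intravenously (5 mg/kg). The parent compound was quantified in plasma and PK parameters were derived from it. The first sampling point was 5 min post-dose, and prodrugs were tracked up to 4 h.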

The species entered for the next series is Bos taurus. Put plainly: Inhibition of endoplasmic reticulum alpha-glucosidase in MDBK cells infected with Bovine Viral Diarrhea virus assessed as reduction in BVDV envelope glycoprotein E2 level at 3 to 100 uM by immunoblot analysis. In kind it is cell-based. In a few lines:
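MDBK cells infected with BVDV, then treated with various concentrations of the compounds. Cell lysates were run on SDS-PAGE and immunoblotted for the E2 envelope glycoprotein, looking for a mobility shift and lower intensity, with β-actin as internal control.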
(In general: A western blot detects proteins with antibodies after separation by electrophoresis.)

Series [8] is described as follows: Half life in BALB/c mouse at 100 mg/kg, po administered as single dose by LC-MS/MS analysis. Type of series: ADME, organism-based. Conditions: in vivo. In a few lines:
as §3

A short description of series [9]: Half life in BALB/c mouse at 25 mg/kg, po administered as single dose by LC-MS/MS analysis. In kind it is ADME, organism-based. Conditions: in vivo. In outline: as §3
Series [10] is described as follows: Cmax in BALB/c mouse at 25 mg/kg, po administered as single dose by LC-MS/MS analysis. In kind it is ADME, organism-based. Also noted: dose 25 mg/kg, route oral. Conditions: in vivo. In outline: as §3
A short description of series [11]: Inhibition of pig liver endoplasmic reticulum alpha glucosidase-1 using 4-methylumbelliferyl-alpha-D-glucoside as substrate measured after 90 mins by fluorescence analysis. Also noted: species or system Sus scrofa.
Series [12] is described as follows: Metabolic stability in pooled mouse liver microsomes assessed as parent compound remaining at 200 uM measured after 60 mins in presence of NADPH and UDPGA by LC-MS/MS analysis. In kind it is ADME, microsome. Conditions: read-out: Stability. In a few lines: as §1
A short description of series [13]: Volume of distribution at steady state in BALB/c mouse at 5 mg/kg, iv as bolus administration by LC-MS/MS analysis. Conditions: in vivo, read-out: Vdss. In kind it is ADME, organism-based. In outline:
as §3

Series [14] can be described thus: Metabolic stability in human plasma assessed as parent compound remaining at 5 uM measured after 2 hrs by LC-MS/MS analysis. Type of series: ADME, cell-free. As to conditions: read-out: Stability. In outline:
(§4)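 Compounds incubated in human or mouse plasma for 2 h. Percent remaining and percent conversion to the parent were determined.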

Series [15] in a line: Inhibition of endoplasmic reticulum alpha-glucosidase in human Huh7.5 cells infected with DENV assessed as reduction in viral growth by measuring DENV RNA level by qRT-PCR method. Type of series: cell-based. In outline: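 Huh7.5 cells infected with dengue virus and treated with a concentration series of the compounds (n = 4). DENV RNA was quantified by qRT-PCR and the EC50 was calculated.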
In general terms: Real-time PCR tracks product formation cycle by cycle.

Series [16] in a line: Stability in simulated gastric fluid assessed as parent compound remaining at 5 uM measured after 4 hrs by LC-MS/MS analysis. In outline:
(§5)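 Chemical stability assessed by incubation in simulated gastric fluid and simulated intestinal fluid; percent of compound remaining was measured.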

The subject of series [17] is Mus musculus. Put plainly: AUC(0 to infinity) in BALB/c mouse at 100 mg/kg, po administered as single dose by LC-MS/MS analysis. In kind it is ADME, organism-based. Also noted: dose 100 mg/kg, time infinity, route oral. As to conditions: in vivo.
Series [18] in a line: Inhibition of pig liver endoplasmic reticulum alpha glucosidase-2 using 4-methylumbelliferyl-alpha-D-glucoside as substrate measured after 60 mins by fluorescence analysis. Further details: species or system Sus scrofa.
Series [19] can be described thus: Tmax in BALB/c mouse at 25 mg/kg, po administered as single dose by LC-MS/MS analysis. In kind it is ADME, organism-based. As to conditions: in vivo. In a few lines:
as §3

Series [20] in a line: Cmax in BALB/c mouse at 5 mg/kg, iv as bolus administration by LC-MS/MS analysis. Further details: dose 5 mg/kg, route intravenous. In kind it is ADME, organism-based. Conditions: in vivo. In outline: as §3
For series [21], the system named is Mus musculus. As to the kind of experiment: AUC(0 to infinity) in BALB/c mouse at 5 mg/kg, iv as bolus administration by LC-MS/MS analysis. Type of series: ADME, organism-based. As to conditions: in vivo. Also noted: dose 5 mg/kg, time infinity, route intravenous.
A short description of series [22]: Half life in BALB/c mouse at 5 mg/kg, iv as bolus administration by LC-MS/MS analysis. Type of series: ADME, organism-based. Conditions: in vivo. In a few lines:
as §3

Series [23] relates to Liver. As to the kind of experiment: Half life in pooled mouse liver microsomes at 200 uM by LC-MS/MS analysis. Type of series: ADME, microsome. As to conditions: microsomes, 200 µM. In a few lines: as §1
A short description of series [24]: Stability in simulated intestinal fluid assessed as parent compound remaining at 5 uM measured after 4 hrs by LC-MS/MS analysis. In a few lines:
as §5

Series [25] can be described thus: Cmax in BALB/c mouse at 100 mg/kg, po administered as single dose by LC-MS/MS analysis. Also noted: dose 100 mg/kg, route oral. As to conditions: in vivo. Type of series: ADME, organism-based. In a few lines:
as §3

Series [26] in a line: Metabolic stability in mouse intestinal S9 fraction assessed as parent compound level at 200 uM measured after 1 hr in presence or absence of NADPH by LC-MS/MS analysis. In kind it is ADME, Intestine. As to conditions: read-out: Stability. In outline: as §2
Series [27] is described as follows: Clearance in BALB/c mouse at 5 mg/kg, iv as bolus administration by LC-MS/MS analysis. In kind it is ADME, organism-based. Conditions: in vivo. In a few lines: as §3
Series [28] can be described thus: Metabolic stability in pooled human liver microsomes assessed as parent compound remaining at 200 uM measured after 60 mins in presence of NADPH and UDPGA by LC-MS/MS analysis. Type of series: ADME, microsome. As to conditions: read-out: Stability. In outline: as §1
Series [29] is described as follows: Metabolic stability in mouse plasma assessed as parent compound remaining at 5 uM measured after 2 hrs by LC-MS/MS analysis. Type of series: ADME, cell-free. Conditions: read-out: Stability. In outline: as §4

Active and inactive are the calls of the source.

By EC50 is commonly meant the concentration at which the effect is half-maximal. `CCC(O)(CC)CCCCCCN1C[C@H](O)[C@@H](O)[C@H](O)[C@H]1CO`: the EC50 in [1] worked out at 2.2 µM.
With `OC[C@H]1NC[C@H](O)[C@@H](O)[C@@H]1O` [DUVOGLUSTAT], the EC50 in series [1] was determined as 364 µM.
The Tmax is the time from dosing to the highest level. A word on the half-life: it is the time needed for the level to fall by half in the phase considered. Lower therefore signals fast loss. The Cmax is the peak of the concentration-time curve. One may read the IC50 as the concentration at which inhibition is half-maximal. A lower IC50 goes with higher potency. A word on the clearance: it is the rate of elimination divided by the concentration. High values mean efficient removal, low ones inefficient removal. Turning to `CC(C)(C)NC(=O)N(CCCCCCN1C[C@H](O)[C@@H](O)[C@H](O)[C@H]1CO)C1CCCCC1`, the AUC in the series with Mus musculus [2] was determined as 150 ng·mL·h; with Mus musculus [17] it was 996 ng·mL·h; in the series with Mus musculus [21] it was 1191 ng·mL·h. Further, the Stability is 96% with Liver [3], 99% in the series on Liver [5], 109% in series [16] and 114% in series [24]. Also, the t1/2 in the series on Liver [4] is 1.73 h; in the series with Liver [23], 1.57 h. The remaining at 1 h, 200 µM in series [6] was 76 to 95%; in [12], 63%; in series [26] it was 76 to 95%; in series [28], 68%. The figures for the Tmax in [7] and in [19] were 0.5 h and 0.25 h, respectively. Further, the inhibition result in the series filed under Bos taurus was “Active”. The values for the half-life in series [8], in [9] and in series [22] were 5.46 h, 5.19 h and 0.98 h, respectively. The Cmax is 184 ng/mL in series [10], 2840 ng/mL in series [20] and 915 ng/mL in [25]. Besides, the IC50 in series [11] worked out at 0.81 µM; in series [18], 27.8 µM. Moreover, in series [13], the Vd was determined as 2.13 L/kg. Further, the values for the remaining at 2 h, 5 µM in [14] and in [29] were 109% and 93%, respectively. Besides, the figures for the EC50 in [1] and in [15] were 1.2 µM and 4.1 µM, respectively. The compound also showed a clearance in series [27] of 70 mL/min/kg.
Consider `CCCCCCCCCN1C[C@H](O)[C@@H](O)[C@H](O)[C@H]1CO`, for which the EC50 in [1] is 7.1 µM.
Still for that read-out and setting: to `OC[C@@H]1[C@@H](O)[C@H](O)[C@@H](O)CN1CCCCCCOc1cc(F)ccc1F` belongs 0.5 µM; to `CCCCN1C[C@H](O)[C@@H](O)[C@H](O)[C@H]1CO` [MIGLUSTAT], 56.4 µM.
